According to ChEMBL document CHEMBL1123427, “Synthesis of thyrotropin-releasing hormone analogues. 2. Tripeptides structurally greatly differing from TRH with high central nervous system activity” (1986):
Residues, ends and D or L forms follow the SMILES beside them.

Species: Mus musculus
Test: Reduction of hexobarbital induced sleeping time in mice.
Assay type: functional
Conditions: not given

SMILES	Sleeping time [min]
CC(C)C[C@H](NC(=O)[C@@H]1CCC(=O)O1)C(=O)N1CCC[C@H]1C(N)=O	36.8
CCC[C@H](NC(=O)[C@@H]1CCCC(=O)N1)C(=O)N1CCC[C@H]1C(N)=O	19.7
CC(C)C[C@H](NC(=O)[C@@H]1CNC(=O)N1)C(=O)N1CCC[C@H]1C(N)=O	25.8
CCC[C@H](NC(=O)[C@@H]1CCCC(=O)N1)C(=O)N1CSC[C@H]1C(N)=O	23.6
CCC[C@H](NC(=O)[C@@H]1CCC(=O)N1)C(=O)N[C@H](CCSC)C(N)=O	46.1
CC(=O)N1CCC[C@H]1C(=O)N[C@@H](CC(C)C)C(=O)N1CCC[C@H]1C(N)=O (Ac-Pro-Leu-Pro-NH2)	37.6
CC(C)C[C@H](NC(=O)[C@@H]1CCCN1)C(=O)N1CCC[C@H]1C(N)=O (H-Pro-Leu-Pro-NH2)	65.6
CC(C)C[C@H](NC(=O)[C@@H]1CCC(=O)N1)C(=O)NCC(N)=O (HELM PEPTIDE1{[Glp].L.G.[am]}$$$$V2.0)	35.8
CC(C)C[C@H](NC(=O)[C@@H]1CCC(=O)N1)C(=O)N1CCCC[C@H]1C(=O)O (HELM PEPTIDE1{[Glp].L.[O=C(O)[C@@H]1CCCCN1[*:1]]}$$$$V2.0)	33.3
CC(C)C[C@H](NC(=O)[C@@H]1CCC(=O)N1)C(=O)N1CCCC[C@H]1C(N)=O (HELM PEPTIDE1{[Glp].L.[O=C([C@@H]1CCCCN1[*:1])[*:2]].[am]}$$$$V2.0)	16.6
CC(C)C[C@H](NC(=O)[C@@H]1CCC(=O)N1)C(=O)N1CSC[C@H]1C(N)=O (HELM PEPTIDE1{[Glp].L.[O=C([C@@H]1CSCN1[*:1])[*:2]].[am]}$$$$V2.0)	17.2
CCC[C@H](NC(=O)[C@@H]1CCC(=O)N1)C(=O)N[C@H](C(N)=O)[C@@H](C)CC (HELM PEPTIDE1{[Glp].[Nva].I.[am]}$$$$V2.0)	47.7
CCC[C@H](NC(=O)[C@@H]1CCC(=O)N1)C(=O)N[C@@H](CC(C)C)C(N)=O (HELM PEPTIDE1{[Glp].[Nva].L.[am]}$$$$V2.0)	43
CCC[C@H](NC(=O)[C@@H]1CCC(=O)N1)C(=O)N1CSC[C@H]1C(N)=O (HELM PEPTIDE1{[Glp].[Nva].[O=C([C@@H]1CSCN1[*:1])[*:2]].[am]}$$$$V2.0)	26.4
CC(C)C[C@H](NC(=O)[C@@H]1CSCN1)C(=O)N1CCC[C@H]1C(N)=O (HELM PEPTIDE1{[O=C([C@@H]1CSCN1)[*:2]].L.P.[am]}$$$$V2.0)	35
CC(C)C[C@H](NC(=O)[C@@H]1CCCC(=O)N1)C(=O)N1CCC[C@H]1C(N)=O [POSATIRELIN]	16.4
NC(=O)[C@@H]1CCCN1C(=O)[C@H](Cc1c[nH]cn1)NC(=O)[C@@H]1CCC(=O)N1 [PROTIRELIN]	24.8

Species: Rattus norvegicus
Test: Dose that inhibited cataleptic effect of haloperidol in rat by 50%
Assay type: functional
Conditions: not given

SMILES	ED50 [mg/kg]
CCC[C@H](NC(=O)[C@@H]1CCCC(=O)N1)C(=O)N1CCC[C@H]1C(N)=O	10.6
CCC[C@H](NC(=O)[C@@H]1CCCC(=O)N1)C(=O)N1CSC[C@H]1C(N)=O	60.3
CC(C)C[C@H](NC(=O)[C@@H]1CCC(=O)N1)C(=O)N1CCCC[C@H]1C(N)=O (HELM PEPTIDE1{[Glp].L.[O=C([C@@H]1CCCCN1[*:1])[*:2]].[am]}$$$$V2.0)	38.5
CC(C)C[C@H](NC(=O)[C@@H]1CCC(=O)N1)C(=O)N1CSC[C@H]1C(N)=O (HELM PEPTIDE1{[Glp].L.[O=C([C@@H]1CSCN1[*:1])[*:2]].[am]}$$$$V2.0)	31.4
CCC[C@H](NC(=O)[C@@H]1CCC(=O)N1)C(=O)N1CSC[C@H]1C(N)=O (HELM PEPTIDE1{[Glp].[Nva].[O=C([C@@H]1CSCN1[*:1])[*:2]].[am]}$$$$V2.0)	56

Species: Rattus norvegicus
Test: Thyrotropin releasing activity (TSH) was evaluated by measuring the TSH response to the compound by radioimmunoassay in two doses in the rat
Assay type: functional
Conditions: not given
How it was run: (§1)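 Rat two-point assay at 1 and 10 μg. TSH response is measured by radioimmunoassay. Compounds are dissolved in physiological saline (5 mL/kg), and controls receive the same volume of saline. n = 10 animals per treatment. Significance is given as p < 0.01 and p < 0.001.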

SMILES	Activity [%]
CCC[C@H](NC(=O)[C@@H]1CCCC(=O)N1)C(=O)N1CCC[C@H]1C(N)=O	0
CC(C)C[C@H](NC(=O)[C@@H]1CNC(=O)N1)C(=O)N1CCC[C@H]1C(N)=O	0
CCC[C@H](NC(=O)[C@@H]1CCC(=O)N1)C(=O)N[C@H](CCSC)C(N)=O	0
CC(C)C[C@H](NC(=O)[C@@H]1CCC(=O)N1)C(=O)N1CCCC[C@H]1C(N)=O (HELM PEPTIDE1{[Glp].L.[O=C([C@@H]1CCCCN1[*:1])[*:2]].[am]}$$$$V2.0)	7.2
CC(C)C[C@H](NC(=O)[C@@H]1CCC(=O)N1)C(=O)N1CSC[C@H]1C(N)=O (HELM PEPTIDE1{[Glp].L.[O=C([C@@H]1CSCN1[*:1])[*:2]].[am]}$$$$V2.0)	0
CCC[C@H](NC(=O)[C@@H]1CCC(=O)N1)C(=O)N[C@H](C(N)=O)[C@@H](C)CC (HELM PEPTIDE1{[Glp].[Nva].I.[am]}$$$$V2.0)	0
CCC[C@H](NC(=O)[C@@H]1CCC(=O)N1)C(=O)N[C@@H](CC(C)C)C(N)=O (HELM PEPTIDE1{[Glp].[Nva].L.[am]}$$$$V2.0)	0
CCC[C@H](NC(=O)[C@@H]1CCC(=O)N1)C(=O)N1CSC[C@H]1C(N)=O (HELM PEPTIDE1{[Glp].[Nva].[O=C([C@@H]1CSCN1[*:1])[*:2]].[am]}$$$$V2.0)	0
CC(C)C[C@H](NC(=O)[C@@H]1CSCN1)C(=O)N1CCC[C@H]1C(N)=O (HELM PEPTIDE1{[O=C([C@@H]1CSCN1)[*:2]].L.P.[am]}$$$$V2.0)	0
CC(C)C[C@H](NC(=O)[C@@H]1CCCC(=O)N1)C(=O)N1CCC[C@H]1C(N)=O [POSATIRELIN]	2.7
NC(=O)[C@@H]1CCCN1C(=O)[C@H](Cc1c[nH]cn1)NC(=O)[C@@H]1CCC(=O)N1 [PROTIRELIN]	100

Species: Rattus norvegicus
Test: Doses that inhibited cataleptic effect of haloperidol in rat by 50%
Assay type: functional
Conditions: not given

SMILES	ED50 [mg/kg]
CC(C)C[C@H](NC(=O)[C@@H]1CCCC(=O)N1)C(=O)N1CCC[C@H]1C(N)=O [POSATIRELIN]	23.5

Species: Rattus norvegicus
Test: Thyrotropin releasing activity (TSH) was evaluated by measuring the TSH response to the compound by radioimmunoassay in two doses in the rat; np denotes Slightly significant but not parallel TSH response to the lower and upper dose s used
Assay type: functional, organism-based
Conditions: not given
How it was run: as §1

SMILES	Activity
CCC[C@H](NC(=O)[C@@H]1CCCC(=O)N1)C(=O)N1CSC[C@@H]1C(N)=O	Slightly significant but not parallel
CC(C)C[C@H](NC(=O)[C@@H]1CCCN1)C(=O)N1CCC[C@H]1C(N)=O (H-Pro-Leu-Pro-NH2)	Slightly significant but not parallel
CC(C)C[C@H](NC(=O)[C@@H]1CCC(=O)N1)C(=O)N1CCCC[C@H]1C(=O)O (HELM PEPTIDE1{[Glp].L.[O=C(O)[C@@H]1CCCCN1[*:1]]}$$$$V2.0)	Slightly significant but not parallel

The compounds below were run on Rattus norvegicus (assay: Ability of 80 mg/kg to inhibit the cataleptic effect of haloperidol in rat; Potentiating effect). Conditions: at 80 mg/kg.
Assay type: functional, organism-based
Parameters: dose 80 mg/kg

SMILES	inhibition
CCC[C@H](NC(=O)[C@@H]1CCC(=O)N1)C(=O)N[C@H](C(N)=O)[C@@H](C)CC (HELM PEPTIDE1{[Glp].[Nva].I.[am]}$$$$V2.0)	Potentiating effect

These compounds were tested on Rattus norvegicus (assay: Ability of 80 mg/kg to inhibit the cataleptic effect of haloperidol in rat). Conditions: not given.
Assay type: functional

SMILES	inhibition in vivo at 80 mg/kg [%]
CC(C)C[C@H](NC(=O)[C@@H]1CCC(=O)O1)C(=O)N1CCC[C@H]1C(N)=O	40
CC(C)C[C@H](NC(=O)[C@@H]1CNC(=O)N1)C(=O)N1CCC[C@H]1C(N)=O	40
CCC[C@H](NC(=O)[C@@H]1CCC(=O)N1)C(=O)N[C@H](CCSC)C(N)=O	20
CC(=O)N1CCC[C@H]1C(=O)N[C@@H](CC(C)C)C(=O)N1CCC[C@H]1C(N)=O (Ac-Pro-Leu-Pro-NH2)	0
CC(C)C[C@H](NC(=O)[C@@H]1CCCN1)C(=O)N1CCC[C@H]1C(N)=O (H-Pro-Leu-Pro-NH2)	0
CC(C)C[C@H](NC(=O)[C@@H]1CCC(=O)N1)C(=O)NCC(N)=O (HELM PEPTIDE1{[Glp].L.G.[am]}$$$$V2.0)	0
CC(C)C[C@H](NC(=O)[C@@H]1CCC(=O)N1)C(=O)N1CCCC[C@H]1C(=O)O (HELM PEPTIDE1{[Glp].L.[O=C(O)[C@@H]1CCCCN1[*:1]]}$$$$V2.0)	20
CCC[C@H](NC(=O)[C@@H]1CCC(=O)N1)C(=O)N[C@@H](CC(C)C)C(N)=O (HELM PEPTIDE1{[Glp].[Nva].L.[am]}$$$$V2.0)	20
CC(C)C[C@H](NC(=O)[C@@H]1CSCN1)C(=O)N1CCC[C@H]1C(N)=O (HELM PEPTIDE1{[O=C([C@@H]1CSCN1)[*:2]].L.P.[am]}$$$$V2.0)	0
NC(=O)[C@@H]1CCCN1C(=O)[C@H](Cc1c[nH]cn1)NC(=O)[C@@H]1CCC(=O)N1 [PROTIRELIN]	40
